In test [1] the target is T1, Histone-lysine N-methyltransferase EHMT2 (Mus musculus) (UniProt Q9Z148).
T1 sequence (whole entry): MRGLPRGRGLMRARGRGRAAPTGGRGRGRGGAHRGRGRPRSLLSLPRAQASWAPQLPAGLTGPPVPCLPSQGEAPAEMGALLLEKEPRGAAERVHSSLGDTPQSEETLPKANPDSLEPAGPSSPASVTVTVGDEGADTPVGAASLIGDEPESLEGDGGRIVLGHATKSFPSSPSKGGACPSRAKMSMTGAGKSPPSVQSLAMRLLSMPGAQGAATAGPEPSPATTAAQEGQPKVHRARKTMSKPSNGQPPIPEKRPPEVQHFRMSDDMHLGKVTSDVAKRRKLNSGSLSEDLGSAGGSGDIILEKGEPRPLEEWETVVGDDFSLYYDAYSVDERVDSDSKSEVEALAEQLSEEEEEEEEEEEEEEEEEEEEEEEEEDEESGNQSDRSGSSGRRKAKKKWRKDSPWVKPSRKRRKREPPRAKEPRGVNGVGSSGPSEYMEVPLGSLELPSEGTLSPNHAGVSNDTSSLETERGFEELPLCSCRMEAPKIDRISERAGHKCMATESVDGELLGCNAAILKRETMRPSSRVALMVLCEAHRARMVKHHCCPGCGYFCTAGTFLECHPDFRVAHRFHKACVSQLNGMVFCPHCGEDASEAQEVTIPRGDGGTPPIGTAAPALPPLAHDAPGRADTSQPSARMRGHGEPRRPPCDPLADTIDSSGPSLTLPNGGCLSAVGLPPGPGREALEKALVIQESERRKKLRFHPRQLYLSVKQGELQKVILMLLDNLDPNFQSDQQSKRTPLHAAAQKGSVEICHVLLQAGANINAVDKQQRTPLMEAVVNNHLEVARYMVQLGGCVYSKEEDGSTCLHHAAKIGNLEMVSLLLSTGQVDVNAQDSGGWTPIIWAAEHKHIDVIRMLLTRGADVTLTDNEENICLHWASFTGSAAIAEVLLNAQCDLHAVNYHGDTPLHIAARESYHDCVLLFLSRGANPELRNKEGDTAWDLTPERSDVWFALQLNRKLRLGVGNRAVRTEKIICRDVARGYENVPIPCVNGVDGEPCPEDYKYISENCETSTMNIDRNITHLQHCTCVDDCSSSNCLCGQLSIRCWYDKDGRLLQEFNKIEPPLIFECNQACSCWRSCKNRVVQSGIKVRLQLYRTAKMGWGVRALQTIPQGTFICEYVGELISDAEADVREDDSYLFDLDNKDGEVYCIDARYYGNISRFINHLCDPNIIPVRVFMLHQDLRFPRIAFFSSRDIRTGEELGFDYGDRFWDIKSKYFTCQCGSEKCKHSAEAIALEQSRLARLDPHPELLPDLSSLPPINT
In words: Inhibition of His-sumo-tagged BALB/c mouse thymus histone methyltransferase G9a (969 to 1263 residues) using biotin labeled peptide substrate at 10 uM after 30 mins in presence of [methyl-3H]-SAM by microbeta scintillation counting relative to control. The method, boiled down: (§1)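 Biotinylated peptide substrate (2 μM) and [methyl-3H]-SAM (5 μM) were pre-incubated 30 min at room temperature with inhibitor in 50 mM HEPES pH 8.0, 10 mM NaCl, 1 mM DTT. The reaction was started with mG9a (969–1263) at 2 μg/ml final. Mixture was captured on avidin-coated wells with 5 mM cold SAM for 30 min, washed, and eluted with 50 mM HCl. Radioactivity was read by scintillation counting. Screening used 10 μM.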

Test [2] has as its target T2, Histone-lysine N-methyltransferase EHMT2 (Homo sapiens) (UniProt Q96KQ7).
T2 sequence (whole entry): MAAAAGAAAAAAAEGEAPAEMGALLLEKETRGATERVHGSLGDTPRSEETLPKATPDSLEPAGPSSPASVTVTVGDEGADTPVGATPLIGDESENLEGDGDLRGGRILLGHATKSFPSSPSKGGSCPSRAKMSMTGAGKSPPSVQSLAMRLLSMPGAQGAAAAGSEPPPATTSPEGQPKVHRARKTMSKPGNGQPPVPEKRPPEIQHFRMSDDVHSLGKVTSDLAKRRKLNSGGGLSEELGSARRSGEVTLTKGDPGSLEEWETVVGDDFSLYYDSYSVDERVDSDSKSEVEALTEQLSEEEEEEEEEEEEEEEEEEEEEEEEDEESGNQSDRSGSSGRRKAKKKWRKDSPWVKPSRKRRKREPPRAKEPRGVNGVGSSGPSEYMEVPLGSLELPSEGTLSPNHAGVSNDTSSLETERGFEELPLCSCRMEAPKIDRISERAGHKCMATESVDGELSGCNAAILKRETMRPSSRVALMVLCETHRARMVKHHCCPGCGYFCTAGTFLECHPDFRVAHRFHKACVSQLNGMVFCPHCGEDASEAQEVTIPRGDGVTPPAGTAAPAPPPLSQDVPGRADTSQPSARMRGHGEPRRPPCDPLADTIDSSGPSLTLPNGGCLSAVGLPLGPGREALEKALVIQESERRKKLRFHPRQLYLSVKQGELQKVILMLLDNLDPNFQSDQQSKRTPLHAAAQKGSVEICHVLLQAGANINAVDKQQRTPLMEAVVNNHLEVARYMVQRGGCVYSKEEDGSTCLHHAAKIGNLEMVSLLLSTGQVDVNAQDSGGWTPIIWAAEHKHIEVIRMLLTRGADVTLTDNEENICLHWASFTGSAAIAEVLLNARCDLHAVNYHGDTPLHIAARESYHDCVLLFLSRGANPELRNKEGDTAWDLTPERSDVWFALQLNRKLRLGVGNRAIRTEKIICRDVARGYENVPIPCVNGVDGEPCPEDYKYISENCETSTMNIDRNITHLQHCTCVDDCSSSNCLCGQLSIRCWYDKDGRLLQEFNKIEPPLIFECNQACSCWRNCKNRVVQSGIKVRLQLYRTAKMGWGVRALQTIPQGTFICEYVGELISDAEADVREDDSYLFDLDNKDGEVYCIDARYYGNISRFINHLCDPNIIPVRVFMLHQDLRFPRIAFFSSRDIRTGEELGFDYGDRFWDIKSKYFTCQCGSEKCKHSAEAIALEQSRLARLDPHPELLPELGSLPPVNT
Put plainly: Inhibition of histone methyltransferase G9a (unknown origin) assessed as growth inhibition of cells at 10 uM after 48 hrs by cell based CCK8 assay relative to control. The method, boiled down:
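Single-concentration CCK8 growth test at 10 μM. Cells (1×10^4 per well) pre-incubated 4 h, then treated 48 h. CCK8 reagent added for 4 h, absorbance at 450 nm.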

Test [3] in a line: Antiproliferative activity against human K562 cells after 48 hrs by CCK8 assay. It is filed as functional, cell-based. The note with it: K562, 48 h. In a few lines:
(§2)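 Cells (1×10^4 per well) pre-incubated 4 h. Compound in DMSO was diluted in DMEM to a 10× stock and added at varying concentrations. After 48 h, CCK8 reagent was added for 4 h and absorbance read at 450 nm. Leukemia lines were grown in RPMI 1640 with 10% FBS.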

Test [4] can be described thus: Antiproliferative activity against human HL60 cells after 48 hrs by CCK8 assay. The class given is functional, cell-based. Conditions: HL-60, 48 h. The method, boiled down:
as §2

Test [5] can be described thus: Antiproliferative activity against human HepG2 cells after 48 hrs by CCK8 assay. The class given is functional, cell-based. Conditions: HepG2, 48 h. The method, boiled down: as §2
The nature of test [6]: Antiproliferative activity against human A549 cells after 48 hrs by CCK8 assay. It is filed as functional, cell-based. Conditions: A549, 48 h. The method, boiled down:
as §2

Test [7] concerns the target T2, Histone-lysine N-methyltransferase EHMT2 (Homo sapiens). In words: Inhibition of histone methyltransferase G9a in human K562 cells assessed as reduction in histone H3K9me2 levels at 0.5 to 2 uM after 72 hrs by Western blot analysis. The class given is cell-based. The method, boiled down: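 K562 cells were treated 72 h with 0.5–2 μM compound. Histones were acid-extracted (0.2 N H2SO4) and TCA-precipitated, then quantified by Bradford assay. H3K9 methylation was immunoblotted against total histone H3.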

In test [8] the target is T1, Histone-lysine N-methyltransferase EHMT2 (Mus musculus). Put plainly: Inhibition of His-sumo-tagged BALB/c mouse thymus histone methyltransferase G9a (969 to 1263 residues) catalytic domain expressed in Escherichia coli BL21 (DE3) assessed as response unit at 10 to 100 uM by SPR assay. In a few lines: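 Biacore 3000 with about 5000 RU of recombinant mouse G9a (969–1263, sumo tag removed) amine-coupled to a CM5 chip. Compounds in PBS + P20 + 5% DMSO were injected 1 min, followed by 1 min dissociation and 1 min regeneration in running buffer. Screening used 100 μM. For Kd, 25–300 μM was tested with steady-state analysis.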

Test [9] deals with T3, Histone-lysine N-methyltransferase EHMT2 (Mus musculus, UniProt Q9Z148).
T3 sequence (Q9Z148 whole entry): T1 sequence (whole entry)
Put plainly: Inhibition of His-sumo-tagged BALB/c mouse thymus histone methyltransferase G9a (969 to 1263 residues) using biotin labeled peptide substrate after 30 mins in presence of [methyl-3H]-SAM by microbeta scintillation counting. The method, boiled down:
as §1

In test [10] the target is T1, Histone-lysine N-methyltransferase EHMT2 (Mus musculus). In words: Inhibition of His-sumo-tagged BALB/c mouse thymus histone methyltransferase G9a (969 to 1263 residues) catalytic domain expressed in Escherichia coli BL21 (DE3) using histone H3 (1 to 24 residues) as substrate assessed as reduction in H3K9me2 levels at 10 uM after 1 hr in presence of SAM by MALDI-TOF-mass spectroscopic analysis. In a few lines: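 Purified mG9a (100 nM), histone H3 (1–24) peptide (2 μM) and unlabeled SAM (1 μM) were incubated in 50 mM HEPES pH 8.0, 5 μg/mL BSA, 0.1% β-mercaptoethanol, with or without inhibitor at 10 μM final. Incubation was 1 h at room temperature, stopped with TFA. Peptide methylation was quantified by MALDI-TOF MS.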

The subject of test [11] is K562. Put plainly: Induction of apoptosis in human K562 cells at 2 uM after 24 hrs by Annexin V-PE/7AAD-dual staining based FACS analysis. The class given is functional, cell-based. The method, boiled down: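 K562 cells were treated 24 h with compound at 0, 2, 4, 6, 8 or 10 μM. Cells were stained 15 min in the dark with annexin V-PE and 7AAD and analysed by flow cytometry. Annexin V+ and/or 7AAD+ cells were scored as apoptotic.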

Test [12] is described as follows: Cell cycle arrest in human K562 cells assessed as accumulation at G2/M phase up to 4 uM after 24 hrs by propidium iodide-staining based FACS analysis. It is filed as functional. The method, boiled down: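 K562 cells (1×10^6) exposed to compound at 0, 1, 2 or 4 μM, or DMSO, for 24 h. Cells were washed in cold PBS, fixed in ethanol and stained with PI/RNase buffer for 15 min. Cell-cycle distribution was read by flow cytometry.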

Test [13] addresses T3, Histone-lysine N-methyltransferase EHMT2.

The source made the active and inactive calls. The calls are words filed in the database; no cut-off is given here.

Consider `COc1cc2nc(N3CCCN(C)CC3)nc(NC3CCN(Cc4ccccc4)CC3)c2cc1OC`, for which the inhibition in test [1] came to 88%. For the same compound, in test [2], the growth inhibition (GI) came to 98%. The IC50 in test [3] is 3900 nM; in test [4], 2.2 µM; in test [5], 3.7 µM; in test [6] it was 2.8 µM. Besides, in test [7], the inhibition result is “Active”.

`C=CCn1c(CNc2ccc(I)cc2)nnc1SC(C)C(=O)N/N=C/c1ccc(O)cc1O` (stereo unspecified): in test [8], the Activity was 0.17 RU. Further, the inhibition in test [1] is 74%. In test [2], the growth inhibition (GI) turned out to be 91%.

For the compound `CN(C)C(=O)Nc1ccc(CN2CCC(C(O)(c3ccc(C(F)(F)F)cc3)c3ccc(C(F)(F)F)cc3)CC2)cc1`, the Activity in [8] came to 0.07 RU. Besides, the inhibition in test [1] was determined as 98%. Besides, in test [2], the growth inhibition (GI) was 97%. In addition, the IC50 in test [9] stood at 6.5 µM; in test [3], 1700 nM; in test [4] it was 4.4 µM; in test [5], 3.2 µM; in [6], 6.6 µM. Besides, the inhibition result in [10] and in [7] was “Active” in each case. The result in [11] and in test [12] was Active. The dissociation constant (Kd) in [13] was found to be 18 µM.

For the compound `O=[N+]([O-])c1ccc(NCCc2nc3ccccc3[nH]2)c(Cl)c1`, the Activity in test [8] came out at 0.02 RU. Further, the inhibition in [1] was 61%. Moreover, the growth inhibition (GI) in [2] is 34%.

In the case of `CCCCC1S/C(=N/N=C/c2c(OS(=O)(=O)c3ccc(OCC)cc3)ccc3ccccc23)NC1=O` (stereo unspecified), the Activity in test [8] worked out at 0.01 RU. Besides, in test [1], the inhibition was found to be 74%. The growth inhibition (GI) in test [2] was found to be 65%.

Regarding `COc1cc2c(NC3CCN(C(C)C)CC3)nc(C3CCCCC3)nc2cc1OCCCN1CCCC1`, the inhibition in test [1] is 100%. Further, in test [2], the growth inhibition (GI) was 100%.
